Results from ChEMBL document CHEMBL4017489, “Design, Synthesis, and Evaluation of New Selective NM23-H2 Binders as c-MYC Transcription Inhibitors via Disruption of the NM23-H2/G-Quadruplex Interaction” (J Med Chem, 2017).
Calls of active or inactive are those of the source. No cut-off for these calls is given here.

Legend:
[1] = tested on: Nucleoside diphosphate kinase B (Homo sapiens), P22392 [F60A]; test: Binding affinity to NM23-H2 F60A mutant (unknown origin) up to 50 uM by SPR analysis
[2] = biological target: T1, Nucleoside diphosphate kinase B (Homo sapiens, UniProt P22392, G113F); test: Binding affinity to NM23-H2 G113F mutant (unknown origin) by SPR analysis
[3] = biological target: T1, Nucleoside diphosphate kinase B; test: Binding affinity to N-terminal NT-647-NHS labeled NM23-H2 G113F mutant (unknown origin) after 30 mins by MST analysis
[4] = Binding affinity to biotin-labeled Pu22 c-myc G-quadruplex DNA (unknown origin) at 40 uM after 30 mins by SPR analysis
SiHa [5] = test: Induction of apoptosis in human SiHa cells assessed as early apoptotic cells at 0.5 uM after 48 hrs by Annexin V-FITC/propidium iodide based flow cytometric analysis (reference value: 1.4 %); assay type: functional
SiHa [6] = test: Induction of apoptosis in human SiHa cells assessed as early apoptotic cells at 2 uM after 48 hrs by Annexin V-FITC/propidium iodide based flow cytometric analysis (reference value: 1.4 %); assay type: functional
SiHa [7] = test: Induction of apoptosis in human SiHa cells assessed as late apoptotic cells at 0.5 uM after 48 hrs by Annexin V-FITC/propidium iodide based flow cytometric analysis (reference value: 0.7 %); assay type: functional
SiHa [8] = test: Induction of apoptosis in human SiHa cells assessed as late apoptotic cells at 2 uM after 48 hrs by Annexin V-FITC/propidium iodide based flow cytometric analysis (reference value: 0.7 %); assay type: functional
SiHa [9] = test: Cell cycle arrest in human SiHa cells assessed as accumulation at G0/G1 phase at 2 uM after 3 hrs by propidium iodide staining based flow cytometry (reference value: 48%); assay type: functional
Summary of the method: (§1)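 SiHa cells plated 24 h, treated at 2 μM for 3–48 h; fixed in ice-cold 70% ethanol overnight, RNase A 20 μg/mL 37 °C 30 min, PI-stained, flow cytometry at 488 nm; phase percentages quantified; at least three experiments.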

SiHa [10] = test: Cell cycle arrest in human SiHa cells assessed as accumulation at S phase at 2 uM after 6 hrs by propidium iodide staining based flow cytometry (reference value: 13 %); assay type: functional
Summary of the method: (§2)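 SiHa cells (2.0 × 10^5 per well) plated 24 h, then exposed to 2 μM compound or left untreated for 3, 6, 9, 12, 24, 36 or 48 h. Cells washed in PBS, fixed overnight in ice-cold 70% ethanol, treated with 20 μg/mL RNase A for 30 min at 37 °C, stained with PI, and read by flow cytometry at 488 nm. Phase percentages compared with untreated control; at least three experiments.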

SiHa [11] = test: Cell cycle arrest in human SiHa cells assessed as accumulation at S phase at 2 uM after 9 hrs by propidium iodide staining based flow cytometry (reference value: 13 %); assay type: functional; summary of the method: as §2
SiHa [12] = test: Cell cycle arrest in human SiHa cells assessed as accumulation at G2/M phase at 2 uM after 9 hrs by propidium iodide staining based flow cytometry (reference value: 39 %); assay type: functional; summary of the method: as §2
SiHa [13] = test: Cell cycle arrest in human SiHa cells assessed as accumulation at G0/G1 phase at 2 uM after 12 hrs by propidium iodide staining based flow cytometry (reference value: 48 %); assay type: functional; summary of the method: as §1
SiHa [14] = test: Cell cycle arrest in human SiHa cells assessed as accumulation at S phase at 2 uM after 12 hrs by propidium iodide staining based flow cytometry (reference value: 13 %); assay type: functional; summary of the method: as §2
SiHa [15] = test: Cell cycle arrest in human SiHa cells assessed as accumulation at G2/M phase at 2 uM after 12 hrs by propidium iodide staining based flow cytometry (reference value: 39 %); assay type: functional; summary of the method: as §1
SiHa [16] = test: Cell cycle arrest in human SiHa cells assessed as accumulation at S phase at 2 uM after 36 hrs by propidium iodide staining based flow cytometry (reference value: 13 %); assay type: functional; summary of the method: as §2
SiHa [17] = test: Cell cycle arrest in human SiHa cells assessed as accumulation at G2/M phase at 2 uM after 36 hrs by propidium iodide staining based flow cytometry (reference value: 39 %); assay type: functional; summary of the method: as §2
SiHa [18] = test: Cell cycle arrest in human SiHa cells assessed as accumulation at S phase at 2 uM after 48 hrs by propidium iodide staining based flow cytometry (reference value: 13 %); assay type: functional; summary of the method: as §2
SiHa [19] = test: Cell cycle arrest in human SiHa cells assessed as accumulation at G2/M phase at 2 uM after 48 hrs by propidium iodide staining based flow cytometry (reference value: 39 %); assay type: functional; summary of the method: as §2
SiHa [20] = test: Cell cycle arrest in human SiHa cells assessed as accumulation at sub-G1 phase at 2 uM after 12 hrs by propidium iodide staining based flow cytometry relative to control; assay type: functional; summary of the method: as §2
SiHa [21] = test: Cell cycle arrest in human SiHa cells assessed as accumulation at sub-G1 phase at 2 uM after 24 hrs by propidium iodide staining based flow cytometry relative to control; assay type: functional; summary of the method: as §2
[22] = Induction of apoptosis in mouse primary mesangial cells at 0.5 to 2 uM after 48 hrs by Annexin V-FITC/propidium iodide based flow cytometric analysis; settings: primary mesangial cell
Summary of the method: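 Primary cultured mouse mesangial cells treated at the same concentrations as SiHa cells. Stained with annexin V-FITC and PI and analysed by flow cytometry.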

[23] = Anticlonogenic activity against mouse primary mesangial cells at 0.03125 to 0.5 uM after 14 days by crystal violet staining based assay; assay type: ADME; settings: primary mesangial cell, 336 h
Summary of the method: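 Colony formation: SiHa cells and primary cultured mouse mesangial cells exposed to 0.5, 0.25, 0.125, 0.0625 and 0.03125 μM for 14 days, DMSO as negative control; three repeats.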

SiHa [24] = test: Antitumor activity against human SiHa cells xenografted in BALB/C nude mouse assessed as tumor growth inhibition at 5 mg/kg, ip administered daily after 3 weeks relative to control; assay type: functional; settings: 504 h, read-out: TGI
SiHa [25] = test: Antitumor activity against human SiHa cells xenografted in BALB/C nude mouse assessed as tumor weight at 2.5 mg/kg, ip administered daily after 3 weeks (reference value: 511.6 mg); assay type: functional
Mus musculus [26] = test: Toxicity in BALB/C nude mouse xenografted with human SiHa cells assessed as pain at 2.5 to 5 mg/kg, ip administered daily after 3 weeks; assay type: organism-based; settings: in vivo, 504 h
Summary of the method: (§3)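 SiHa cells implanted in the right armpit of BALB/c nu/nu mice. At approximately 50 mm3, mice randomized (n = 8/group) to vehicle, compound 2.5 or 5.0 mg/kg, or doxorubicin 1.0 mg/kg, given ip daily for 3 weeks. Body weight and signs of pain, distress or discomfort monitored; tumors excised and weighed. Data given as mean ± SEM, t test against vehicle.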

Mus musculus [27] = test: Toxicity in BALB/C nude mouse xenografted with human SiHa cells assessed as distress at 2.5 to 5 mg/kg, ip administered daily after 3 weeks; assay type: organism-based; settings: in vivo, 504 h; summary of the method: as §3
Mus musculus [28] = test: Toxicity in BALB/C nude mouse xenografted with human SiHa cells assessed as discomfort at 2.5 to 5 mg/kg, ip administered daily after 3 weeks; assay type: organism-based; settings: in vivo, 504 h; summary of the method: as §3
SiHa [29] = test: Induction of apoptosis in human SiHa cells assessed as necrotic cells at 0.5 uM after 48 hrs by Annexin V-FITC/propidium iodide based flow cytometric analysis (reference value: 0.3%); assay type: functional
SiHa [30] = test: Induction of apoptosis in human SiHa cells assessed as necrotic cells at 1 uM after 48 hrs by Annexin V-FITC/propidium iodide based flow cytometric analysis (reference value: 0.3%); assay type: functional

T1 sequence (P22392 whole entry G113F): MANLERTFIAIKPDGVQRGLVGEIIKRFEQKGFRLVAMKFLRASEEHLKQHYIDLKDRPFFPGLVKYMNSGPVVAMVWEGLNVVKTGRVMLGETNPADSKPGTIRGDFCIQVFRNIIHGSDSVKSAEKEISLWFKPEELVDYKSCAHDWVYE
Chain of Nucleoside diphosphate kinase B (Homo sapiens), P22392 [F60A] (P22392 whole entry F60A): as the sequence (P22392 whole entry G113F) above, with F60A, F113G counted along it

Compound: CN(C)CCCNc1cc2nc3n(c(=O)c2cc1F)CC/C3=C\c1ccc(OCc2ccccc2)cc1O
- Activity [1]: inactive
- Kd [2]: 15.5 µM
- Kd [3]: 13.5 µM
- Activity [4]: inactive
- Activity (SiHa [5]): 11.8%
- Activity (SiHa [6]): 4.8%
- Activity (SiHa [7]): 5.1%
- Activity (SiHa [8]): 90.3%
- Activity (SiHa [9]): 51%
- Activity (SiHa [10]): 12%
- Activity (SiHa [11]): 12%
- Activity (SiHa [12]): 21%
- Activity (SiHa [13]): 54%
- Activity (SiHa [14]): 11%
- Activity (SiHa [15]): 27%
- Activity (SiHa [16]): 0%
- Activity (SiHa [17]): 0%
- Activity (SiHa [18]): 0%
- Activity (SiHa [19]): 0%
- Activity (SiHa [20]): 8%
- Activity (SiHa [21]): 64%
- Activity [22]: Non-Toxic
- Activity [23]: Non-Toxic
- inhibition in vivo at 5 mg/kg (SiHa [24]): 64.8%
- Activity (SiHa [25]): 265.9 mg
- Activity (Mus musculus [26]): Non-Toxic
- Activity (Mus musculus [27]): Non-Toxic
- Activity (Mus musculus [28]): Non-Toxic
- Activity (SiHa [29]): 0.3%
- Activity (SiHa [30]): 1.3%
